For orientation: IC50 means the midpoint of a concentration-inhibition curve.

Data set [1] relates to MCF7. The data set is described as follows: Induction of apoptosis in human MCF7 cells assessed as viable cells at 2 nM measured after 24 hrs in presence of DMBA by Annexin V-FITC and PI staining based flow cytometry assay (reference value: 96.5%). The class given is functional. To be noted: read-out: Activity. On the technique in general: Flow cytometry measures light scatter and fluorescence of single cells or particles in a stream.

Data set [2] deals with MCF7. The data set is described as follows: Inhibition of cell migration in human MCF7 cells at 2 nM incubated for 24 hrs in presence of DMBA by inverted fluorescence microscopic method (reference value: 11.51%). The class given is functional. Also on record: scale not given: the % may be the effect or the level left.
The nature of data set [3]: Toxicity in BALB/c mouse xenografted with human MCF7 cells assessed as change in body weight at 0.5 to 1 mg/kg, iv administered every 2 days for 21 days. The class given is organism-based. Particulars: in vivo, 504 h, dose 0.5-1 mg/kg, time 21 day. Summed up: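 Nude mice given 6 × 10⁶ MCF-7 cells subcutaneously on right flank; after 7 days randomized, eight per group. iv dosing every 2 days at 0.5 or 1 mg/kg; vehicle 10% DMSO/5% Tween 80/85% saline; paclitaxel 10 mg/kg and CA-4 20 mg/kg references. Body weight every 2 days; killed after 21 days; organs fixed, paraffin-sectioned, H&E stained.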

The target of data set [4] is Tubulin beta (Homo sapiens) (UniProt P68371+Q9H4B7+Q13509+P04350+Q3ZCM7+P07437+Q13885+Q9BVA1+Q9BUF5+A6NNZ2). Put plainly: Inhibition of beta-tubulin polymerization in human MCF7 cells assessed as inhibition of EBI-beta-tubulin adduct formation at 1 to 4 nM measured after 2 hrs by Western blot-based EBI competition assay. The class given is cell-based. Particulars: dose 1-4 nM. (In general: In western blotting, separated proteins are transferred to a membrane and probed.)

For data set [5], the system named is MCF7. Put plainly: Antitumor activity against human MCF7 cells xenografted in BALB/c nude mouse assessed as increase in apoptotic cells at 1 mg/kg, iv administered every 2 days for 21 days by TUNEL staining based assay. The class given is functional, organism-based. Particulars: time 21.0 day. A digest of the protocol:
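Same subcutaneous MCF-7 nude-mouse xenografts dosed iv every 2 days for 21 days. Tumors then fixed, paraffin-embedded and sectioned. Apoptotic cells detected by TUNEL fluorescent staining with DNA counterstain; microvessel density measured by anti-CD31 immunohistochemistry.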
(In general: In xenograft studies the graft and the host belong to different species.)

Data set [6] relates to MCF7. The data set is described as follows: Induction of apoptosis in human MCF7 cells assessed as viable cells at 0.5 nM measured after 24 hrs by Annexin V-FITC and PI staining based flow cytometry assay (reference value: 96.8%). The class given is functional. To be noted: read-out: Activity.
Data set [7] concerns MCF7. The data set is described as follows: Induction of apoptosis in human MCF7 cells assessed as increase in PARP protein expression at 1 to 4 nM. Format: functional, cell-based. Particulars: dose 1-4 nM. A digest of the protocol:
(§1)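 MCF-7 seeded 4 × 10⁵ per well for 24 h, then DMSO or compound at 1, 2, 4 nM for 24 h. Lysates protein-normalized to 3 mg/mL by BCA, resolved on 4–20% SDS-PAGE and immunoblotted. Bands quantified relative to β-actin (cell-cycle proteins) or GAPDH (apoptosis proteins); n = 3.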

In data set [8] the test system is MCF7. The data set is described as follows: Induction of apoptosis in human MCF7 cells assessed as necrotic cells at 2 nM measured after 24 hrs by Annexin V-FITC and PI staining based flow cytometry assay (reference value: 0.9%). The class given is functional.
Data set [9] deals with MCF7. The data set is described as follows: Cell cycle arrest in human MCF7 cells assessed as decrease in Cdc25c protein expression. Format: functional, cell-based. To be noted: dose 1-4 nM. Summed up: as §1
Data set [10] deals with MCF7. Put plainly: Induction of ROS generation in human MCF7 cells measured after 24 hrs by DCFH-DA staining based flow cytometric analysis. Particulars: dose 0.5-2 nM. The class given is functional, cell-based. A digest of the protocol:
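MCF-7 seeded 4 × 10⁵ per well for 24 h, then DMSO or 0.5, 1, 2 nM for 24 h. Loaded with DCFH-DA for 30 min in the dark, resuspended in serum-free medium, DCF fluorescence measured by flow cytometry. For scavenger condition, 2.5 mM N-acetyl-L-cysteine pretreatment, then 2 nM for 24 h. Three runs.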

Data set [11] has as its system MCF7. Put plainly: Antiproliferative activity against human MCF7 cells assessed as reduction in cell viability incubated for 48 hrs by MTT assay. To be noted: MCF7, 48 h. The class given is functional, cell-based. A digest of the protocol: (§2)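 Cells seeded at 5 × 10³ per well, incubated overnight, then exposed to a range of compound concentrations for 48 h. MTT added for 4 h, medium replaced with DMSO, absorbance read at 570 nm. MCF-7, L-O2 grown in DMEM; MCF-10A, MCF-7/ADR in RPMI 1640. Three independent runs.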

A further data set has as its system MCF-10A. The data set is described as follows: Antiproliferative activity against human MCF-10A cells assessed as reduction in cell viability incubated for 48 hrs by MTT assay. The class given is cell-based. Summed up:
as §2

The test system of data set [12] is MCF7. The data set is described as follows: Induction of apoptosis in human MCF7 cells assessed as increase in cleaved Caspase-9 protein expression at 1 to 4 nM. Format: functional, cell-based. To be noted: dose 1-4 nM. A digest of the protocol: as §1
Data set [13] has as its system MCF7. The data set is described as follows: Induction of apoptosis in human MCF7 cells assessed as early apoptotic cells at 2 nM measured after 24 hrs in presence of DMBA by Annexin V-FITC and PI staining based flow cytometry assay (reference value: 1%). Format: functional.
In data set [14] the test system is MCF7. The data set is described as follows: Cell cycle arrest in human MCF7 cells assessed as accumulation of cells at G2/M phase at 0.5 to 2 nM measured after 24 hrs by propidium iodide staining based flow cytometric analysis relative to control. The class given is functional. Particulars: dose 0.5-2 nM. A digest of the protocol:
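MCF-7 seeded 4 × 10⁵ per well for 24 h, treated with DMSO or 0.5, 1, 2 nM. Fixed in 75% ethanol at −20 °C for 12 h, stained with PI by cell-cycle kit, analysed by flow cytometry. Three runs.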

In data set [15] the test system is MCF7. The data set is described as follows: Inhibition of AhR signalling in human MCF7 cells assessed as reduction in AhR level incubated for 24 hrs by Western blot analysis. The class given is functional, cell-based. To be noted: dose 1-4 nM. A digest of the protocol:
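MCF-7 cells seeded 4 × 10⁵ per well, grown 24 h, then exposed to DMSO or 1, 2, 4 nM for 24 h; BAY 2416964 served as AhR antagonist reference. Lysates adjusted to 3 mg/mL protein by BCA, resolved on 4−20% SDS-PAGE, immunoblotted; AhR and CYP1A1 bands normalized to GAPDH. Three independent runs.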

Data set [16] has as its system MCF7. The data set is described as follows: Cell cycle arrest in human MCF7 cells assessed as increase in Cyclin B1 protein expression. Particulars: dose 1-4 nM.
The test system of data set [17] is MCF7. The data set is described as follows: Induction of apoptosis in human MCF7 cells assessed as necrotic cells at 2 nM measured after 24 hrs by Annexin V-FITC and PI staining based flow cytometry assay (reference value: 0.28%). Format: functional.
For data set [18], the system named is MCF7. The data set is described as follows: Antitumor activity against human MCF7 cells xenografted in BALB/c nude mouse assessed as decrease in tumor weight at 0.5 mg/kg, iv administered every 2 days for 21 days and measured every 2 days. The class given is functional. Further details: scale not given: the % may be the effect or the level left. Particulars: time 21 day. Summed up:
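MCF-7 cells (6 × 10⁶) injected subcutaneously into right flank of BALB/c nude mice; after 7 days animals randomized, eight per group. Dosing iv every 2 days for 21 days, vehicle 10% DMSO/5% Tween 80/85% saline. Tumor size and body weight recorded every 2 days; tumors excised and weighed at sacrifice.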

The subject of data set [19] is MCF7. The data set is described as follows: Induction of apoptosis in human MCF7 cells assessed as early apoptotic cells at 2 nM measured after 24 hrs by Annexin V-FITC and PI staining based flow cytometry assay (reference value: 0.90%). Format: functional.
Data set [20] has as its system MCF7. The data set is described as follows: Induction of apoptosis in human MCF7 cells assessed as late apoptotic cells at 1 nM measured after 24 hrs by Annexin V-FITC and PI staining based flow cytometry assay (reference value: 2.06%). Format: functional.
Data set [21] deals with MCF7. The data set is described as follows: Induction of apoptosis in human MCF7 cells assessed as necrotic cells at 1 nM measured after 24 hrs by Annexin V-FITC and PI staining based flow cytometry assay (reference value: 0.28%). Format: functional.
Data set [22] relates to MCF7. Put plainly: Antiproliferative activity against human MCF7 cells assessed as cell growth inhibition at 2 nM in presence of DMBA. The class given is functional, cell-based.

The source made the active and inactive calls. No cut-off for these calls is given here.

Take `Cc1nc(N(C)c2ccc3c(c2)cc(C)n3C)c2ccccc2n1`: in the data set on MCF7 [1], the viability at 0.002 µM is 67.5%. Besides, the Activity with MCF7 [2] is 6.34%; in [3] it was “Non-Toxic”; in the data set with MCF7 [8], 8.3%; with MCF7 [9], “Dose-Dependent Effect”; in the data set on MCF7 [10] it was “Dose-Dependent Effect”; with MCF7 [13], 5%. For the same compound, the Activity with MCF7 [14] is 46.87%; in the data set on MCF7 [16], “Dose-Dependent Effect”; in the data set with MCF7 [17], 4.51%; in the data set with MCF7 [18] it was 73.2%; with MCF7 [19], 12.1%; with MCF7 [20] it was 28.6%. In addition, in the data set on MCF7 [21], the Activity was determined as 3.27%. Moreover, the inhibition entry in data set [4] was “Active”. The result in the data set with MCF7 [5], in the data set on MCF7 [7], with MCF7 [12] and in the data set on MCF7 [22] was Active. Further, the viability at 0.0005 µM with MCF7 [6] was 95%. Besides, the IC50 in the data set on MCF7 [11] turned out to be 0.9 nM; with MCF-10A, 9.3 nM. Moreover, the inhibition result with MCF7 [15] was “Dose-Dependent Effect”.

The record behind these values is ChEMBL document CHEMBL5030534, “Discovery of Novel Anti-Breast-Cancer Inhibitors by Synergistically Antagonizing Microtubule Polymerization and Aryl Hydrocarbon Receptor Expression” (J Med Chem, 2021).
